The results in this text go back to ChEMBL document CHEMBL5705892, “MK-2206, an allosteric Akt inhibitor, enhances antitumor efficacy by standard chemotherapeutic agents or molecular targeted drugs in vitro and in vivo” (Mol Cancer Ther, 2010).

The subject of one data set is A-431. As to the kind of experiment: Synergistic antiproliferative activity against human A-431 cells assessed as combination index at ED90 measured after 72 hrs in presence of erlotinib by celltiter-glo assay. The data set is classed as functional. In short, it runs like this: (§1)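 Cells were seeded at 2–3 × 10³ per well in RPMI 1640 with 10% FBS. At 24 h, MK-2206 and the partner drug were added simultaneously at constant concentration ratios spanning each agent's IC₅₀, for 72 h. Growth was read as cellular ATP by CellTiter-Glo. CI was taken from median-effect plots of each agent alone and in combination (Chou–Talalay), at ED₅₀, ED₇₅ and ED₉₀.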
A general note: ATP-based viability assays read luminescence as a measure of living cells.

Data set [1] concerns SK-BR-3. Nature of the data set: Synergistic antiproliferative activity against human SK-BR-3 cells assessed as combination index at ED90 measured after 72 hrs in presence of docetaxel by celltiter-glo assay. The data set is classed as functional.
A further data set relates to NCI-H1299. As to the kind of experiment: Synergistic antiproliferative activity against human NCI-H1299 cells assessed as combination index at ED50 measured after 72 hrs in presence of erlotinib by celltiter-glo assay. The class given is functional.
Another data set has as its system NCI-N87. As to the kind of experiment: Synergistic antiproliferative activity against human NCI-N87 cells assessed as combination index at ED50 measured after 72 hrs in presence of lapatinib by celltiter-glo assay. The class given is functional.
Data set [2] deals with NCI-H460. As to the kind of experiment: Synergistic antiproliferative activity against human NCI-H460 cells assessed as combination index at ED75 measured after 72 hrs in presence of camptothecin by celltiter-glo assay. The class given is functional.
Data set [3] deals with SK-BR-3. Nature of the data set: Synergistic antiproliferative activity against human SK-BR-3 cells assessed as combination index at ED75 treated 24 hrs prior to lapatinib and measured after 72 hrs by celltiter-glo assay. The class given is functional. To be noted: time 96 hrs.
The subject of a further data set is NCI-H292. As to the kind of experiment: Antitumor activity against human NCI-H292 cells xenografted in CD-1 mouse assessed as tumor growth suppression at 120 mg/kg, po administered 3 times per week for 2 weeks starting 2 hrs post-erlotinib treatment and measured twice a week during compound dosing by caliper method. The data set is classed as functional, organism-based. In outline: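 Female CD1-nude mice carried s.c. NCI-H292 cells in Matrigel/PBS and were randomized at 0.2 cm³, n = 5. […] MK-2206 (30% Captisol) was given 2 h later at 120 mg/kg po on days 0, 2, 4, 7, 9, 11, or at 360 mg/kg on days 0 and 7. Control received vehicle. Caliper volume twice weekly.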
For orientation: In xenograft studies the graft and the host belong to different species.

The test system of a further data set is A2780. Nature of the data set: Synergistic antiproliferative activity against human A2780 cells assessed as combination index at ED50 measured after 72 hrs in presence of doxorubicin by celltiter-glo assay. The class given is functional. In outline: as §1
The next data set has as its system SK-OV-3. As to the kind of experiment: Antitumor activity against human SK-OV-3 cells xenografted in po dosed CB17/icr SCID mouse assessed as tumor growth inhibition administered 3 times per week for 2 weeks starting 2 hrs post lapatinib treatment and measured twice a week during compound dosing by caliper method. The data set is classed as functional, organism-based. To be noted: dose 60-120 mg/kg. In outline: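 SK-OV-3 cells were implanted s.c. into female C.B-17/ICR-scid mice, which were randomized at 0.13 cm³, n = 5. Lapatinib (water) was given at 100 mg/kg po on days 0–4 and 7–11. MK-2206 (30% Captisol) was given at 60 or 120 mg/kg po on days 0, 2, 4, 7, 9, 11. Tumor volume by calipers twice weekly.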

Data set [4] has as its target RAC-alpha serine/threonine-protein kinase (Homo sapiens) (UniProt P31749). Nature of the data set: Inhibition of AKT in human A-431 cells assessed as reduction in PRAS40 phosphorylation at T246 residue at 5 umol/L measured after 5 hrs in presence of erlotinib by Western blot analysis. The data set is classed as cell-based. To be noted: dose 5.0 µmol/L. In outline:
(§2)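 Cells were lysed in Tris-HCl pH 7.5, 150 mM NaCl, 1% Triton X-100 with protease and phosphatase inhibitors. Lysates were run on SDS-PAGE, transferred to nitrocellulose and probed with phospho-specific antibodies.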
(Immunoblotting shows a protein as a band on a membrane.)

Data set [5] can be described thus: Toxicity in human PC-3 cells xenografted CD1 nude mouse assessed as body weight loss at 120 mg/kg, po administered 3 times per week for 2 weeks measured during compound dosing relative to control. The class given is organism-based. To be noted: in vivo, 336 h. In short, it runs like this: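 Male CD1-nude mice with s.c. PC-3 tumours (50% Matrigel/50% PBS, left flank), randomized at mean 0.2 cm³, n=5/group, treated from 25 d post-implant. Body weight monitored versus vehicle-only controls.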

For another data set, the system named is HCC827. As to the kind of experiment: Synergistic antiproliferative activity against human HCC827 cells assessed as combination index at ED90 measured after 72 hrs in presence of erlotinib by celltiter-glo assay. The data set is classed as functional. In short, it runs like this: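 Cells grown in RPMI 1640 with 10% heat-inactivated FBS at 37°C, 5% CO₂. Seeded at 2 to 3 × 10³ per well; drugs added 24 h later. […] Viability read as cellular ATP by CellTiter-Glo. CI calculated by Chou–Talalay from median-effect plots at ED50, ED75 and ED90.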

Data set [6] has as its system NCI-H460. As to the kind of experiment: Synergistic antiproliferative activity against human NCI-H460 cells assessed as combination index at ED50 measured after 72 hrs in presence of 5-FU by celltiter-glo assay. The class given is functional.
Data set [7] can be described thus: Toxicity in human NCI-H460 cells xenografted CD1 nude mouse assessed as body weight loss at 120 mg/kg, po administered 3 times per week for 2 weeks in presence of carboplatin measured during compound dosing relative to control. To be noted: in vivo, 336 h. The class given is organism-based. In outline:
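Female CD1-nude mice with s.c. NCI-H460 tumours (50% Matrigel/50% PBS), randomized at mean 0.2 cm³, n=5/group, dosing from 12 d post-implant. Body weight monitored against vehicle-only controls.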

Data set [8] has as its system HCC70. Nature of the data set: Synergistic antiproliferative activity against human HCC70 cells assessed as combination index at ED50 measured after 96 hrs in presence of lapatinib by celltiter-glo assay. The data set is classed as functional.
Data set [9] has as its system HCC70. Nature of the data set: Antitumor activity against human HCC70 cells xenografted in CB17/icr SCID mouse assessed as tumor growth inhibition at 120 mg/kg, po administered 3 times per week for 3 weeks starting 2 hrs post-lapatinib treatment and measured twice a week during compound dosing by caliper method. The class given is functional, organism-based. In outline: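 Female C.B-17/ICR-scid mice were given s.c. HCC70 cells in 50% Matrigel/50% PBS in the left flank. They were randomized at a mean tumor size of 0.2 cm³, n = 5 per group. Lapatinib (distilled water) was given at 100 mg/kg po, 5 d/wk for 3 wk. MK-2206 (30% Captisol) was given at 120 mg/kg po, 3×/wk, 2 h after lapatinib. Calipers twice weekly; volume = […] × 0.5.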

The subject of a further data set is MDA-MB-468. Nature of the data set: Synergistic antiproliferative activity against lapatinib pretreated human MDA-MB-468 cells assessed as combination index at ED75 measured after 72 hrs by celltiter-glo assay. The data set is classed as functional.
The target of data set [10] is RAC-alpha serine/threonine-protein kinase (Homo sapiens) (UniProt P31749). Nature of the data set: Inhibition of AKT in human A-431 cells assessed as reduction in S6 phosphorylation at S240/S244 residues at 5 umol/L measured after 5 hrs in presence of erlotinib by Western blot analysis. The data set is classed as cell-based. To be noted: dose 5.0 µmol/L. In outline:
as §2

The next data set concerns BT-474. Nature of the data set: Synergistic antiproliferative activity against human BT-474 cells assessed as combination index at ED50 preincubated for 24 hrs followed by compound washout and subsequent docetaxel addition and measured after 72 hrs by celltiter-glo assay. The data set is classed as functional. In outline: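 Sequential schedule. Cells were seeded at 2 to 3 × 10³ per well in RPMI 1640 with 10% FBS and dosed 24 h after plating. They were exposed to the Akt inhibitor for 24 h, washed free of it, then given docetaxel for a further 72 h. Fixed concentration ratios spanned each agent's IC₅₀. ATP was read by CellTiter-Glo, and Chou–Talalay CI was calculated at ED50, ED75 and ED90.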

Activity calls are given as the source filed them. The rule behind the calls is not given here.

RAC-alpha serine/threonine-protein kinase (Homo sapiens), sequence (P31749 whole entry): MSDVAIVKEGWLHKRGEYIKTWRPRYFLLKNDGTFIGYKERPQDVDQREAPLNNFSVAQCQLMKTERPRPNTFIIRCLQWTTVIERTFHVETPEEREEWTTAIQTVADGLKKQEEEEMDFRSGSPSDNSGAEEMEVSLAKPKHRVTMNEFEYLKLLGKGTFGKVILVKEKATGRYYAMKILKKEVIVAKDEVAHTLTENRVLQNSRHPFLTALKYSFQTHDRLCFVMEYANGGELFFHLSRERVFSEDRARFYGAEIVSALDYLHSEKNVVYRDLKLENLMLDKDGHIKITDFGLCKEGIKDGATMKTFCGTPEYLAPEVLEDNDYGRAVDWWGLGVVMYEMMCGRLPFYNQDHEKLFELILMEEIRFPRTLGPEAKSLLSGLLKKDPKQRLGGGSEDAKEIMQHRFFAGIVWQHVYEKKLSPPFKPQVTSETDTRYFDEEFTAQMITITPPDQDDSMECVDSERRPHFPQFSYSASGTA

For `Cl.NC1(c2ccc(-c3nc4ccn5c(=O)[nH]nc5c4cc3-c3ccccc3)cc2)CCC1`, the CI90 is listed as 0.14 with A-431, 0.8 in the data set on SK-BR-3 [1] and 0.12 with HCC827. For the same compound, the CI50 in the data set on NCI-H1299 was 0.28; with NCI-N87 it was 0.45; in the data set on A2780 it was 0.7; in the data set with NCI-H460 [6], 0.66; in the data set with HCC70 [8], 0.18; in the data set with BT-474, 1.6. Besides, the figures for the CI75 in the data set on NCI-H460 [2], in the data set with SK-BR-3 [3] and with MDA-MB-468 were 0.39, 0.18 and 0.18, respectively. Besides, the result with NCI-H292 was Active. Further, in the data set on SK-OV-3, the TGI result was “Dose-Dependent Effect”. The inhibition entry in data set [4] and in data set [10] was “Active” in each case. Further, the Activity in data set [5] is on record as 8%; in [7], 7%. Moreover, the TGI result in the data set with HCC70 [9] is “Active”.
